Series [1] relates to TK6. Kind of series: Genotoxicity in human TK6 cells in presence of S9 fraction by GreenScreen assay. It counts as toxicity, cell-based.
Series [2] can be described thus: Drug metabolism in human liver microsomes assessed as pyridine N-oxidation at 50 uM measured after 60 mins […] by LC-ESI/MS analysis. The series is classed as ADME, Microsome. The settings on record: 1 h.
The subject of series [3] is Lymphocyte. Put plainly: Genotoxicity in human primary lymphocytes assessed as induction of DNA damage up to 1000 uM by GreenScreen assay. It counts as toxicity, cell-based.
Series [4] in a line: Drug metabolism in Wistar Han rat liver microsomes assessed as pyridine N-oxidation at 50 uM measured after 60 mins […] by LC-ESI/MS analysis. It counts as ADME, Microsome. As to conditions: 1 h. In general terms: Liver microsomes are vesicles of endoplasmic reticulum, rich in cytochrome P450 enzymes.
The nature of series [5]: Kinetic aqueous solubility of the compound in 80:20 PBS/acetonitrile solution at 200 uM by HTS assay. It counts as physicochemical. The settings on record: buffer.
Series [6] in a line: Thermodynamic solubility of compound in water after 24 hrs by LC-UV based shake flask method. The series is classed as physicochemical. The settings on record: buffer. The gist of the method:
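Thermodynamic water solubility measured by saturation shake flask, with the concentration of the saturated solution reported.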

Series [7] can be described thus: Drug metabolism in Wistar Han rat liver microsomes assessed as aliphatic hydroxylation of paraffin linker at 50 uM measured after 60 mins […] by LC-ESI/MS analysis. It counts as ADME, Microsome. The settings on record: 1 h.
The nature of series [8]: Drug metabolism in Wistar Han rat liver microsomes assessed as oxidative N-dealkylation at 50 uM measured after 60 mins […] by LC-ESI/MS analysis. The series is classed as ADME, Microsome. As to conditions: 1 h.
Series [9] has as its system Lymphocyte. Kind of series: Genotoxicity in human primary lymphocytes in presence of S9 fraction by GreenScreen assay. It counts as toxicity, cell-based.
A short description of series [10]: Drug metabolism in human liver microsomes assessed as oxidative N-dealkylation at 50 uM measured after 60 mins […] by LC-ESI/MS analysis. The series is classed as ADME, Microsome. The settings on record: 1 h.
Series [11] can be described thus: Drug metabolism in human liver microsomes assessed as aliphatic hydroxylation of paraffin linker at 50 uM measured after 60 mins […] by LC-ESI/MS analysis. The series is classed as ADME, Microsome. The settings on record: 1 h.
Series [12] deals with TK6. Kind of series: Genotoxicity in human TK6 cells assessed as induction of DNA damage up to 1000 uM by GreenScreen assay. It counts as toxicity, cell-based.

This is an account of results in ChEMBL document CHEMBL4359872, “Identification of potent triazolylpyridine nicotinamide phosphoribosyltransferase (NAMPT) inhibitors bearing a 1,2,3-triazole tail group” (Eur J Med Chem, 2019).

Consider `O=C(NCCCCCCCn1cc(-c2cccnc2)nn1)c1ccccc1-c1ccccc1`, for which, in [1], the MTC was determined as 125 µM. For the same compound, the Drug metabolism entry in [2], in series [4], in series [7], in series [8], in series [10] and in [11] was “Metabolite_Detected” in each case. In addition, the Activity entry in series [3] and in [12] was “Non-Toxic” throughout. For the same compound, in series [5], the Kinetic_solubility result was “Soluble”. For the same compound, in series [6], the Therm_solubility result is on record as “Soluble”. Moreover, the LEC in [9] was determined as 125 µM.
